Measurements reported in ChEMBL document CHEMBL1944548, “Discovery of kinase spectrum selective macrocycle (16E)-14-methyl-20-oxa-5,7,14,26-tetraazatetracyclo[19.3.1.1(2,6).1(8,12)]heptacosa-1(25),2(26),3,5,8(27),9,11,16,21,23-decaene (SB1317/TG02), a potent inhibitor of cyclin dependent kinases (CDKs), Janus kinase 2 (JAK2), and fms-like tyrosine …” (J Med Chem, 2012).

Legend:
[1] = target: T1, Receptor-type tyrosine-protein kinase FLT3 (Homo sapiens, UniProt P36888); assay: Inhibition of recombinant Flt3 using poly(Glu,Tyr) as substrate after 2 hrs by luminescence assay
T1 sequence (P36888 whole entry): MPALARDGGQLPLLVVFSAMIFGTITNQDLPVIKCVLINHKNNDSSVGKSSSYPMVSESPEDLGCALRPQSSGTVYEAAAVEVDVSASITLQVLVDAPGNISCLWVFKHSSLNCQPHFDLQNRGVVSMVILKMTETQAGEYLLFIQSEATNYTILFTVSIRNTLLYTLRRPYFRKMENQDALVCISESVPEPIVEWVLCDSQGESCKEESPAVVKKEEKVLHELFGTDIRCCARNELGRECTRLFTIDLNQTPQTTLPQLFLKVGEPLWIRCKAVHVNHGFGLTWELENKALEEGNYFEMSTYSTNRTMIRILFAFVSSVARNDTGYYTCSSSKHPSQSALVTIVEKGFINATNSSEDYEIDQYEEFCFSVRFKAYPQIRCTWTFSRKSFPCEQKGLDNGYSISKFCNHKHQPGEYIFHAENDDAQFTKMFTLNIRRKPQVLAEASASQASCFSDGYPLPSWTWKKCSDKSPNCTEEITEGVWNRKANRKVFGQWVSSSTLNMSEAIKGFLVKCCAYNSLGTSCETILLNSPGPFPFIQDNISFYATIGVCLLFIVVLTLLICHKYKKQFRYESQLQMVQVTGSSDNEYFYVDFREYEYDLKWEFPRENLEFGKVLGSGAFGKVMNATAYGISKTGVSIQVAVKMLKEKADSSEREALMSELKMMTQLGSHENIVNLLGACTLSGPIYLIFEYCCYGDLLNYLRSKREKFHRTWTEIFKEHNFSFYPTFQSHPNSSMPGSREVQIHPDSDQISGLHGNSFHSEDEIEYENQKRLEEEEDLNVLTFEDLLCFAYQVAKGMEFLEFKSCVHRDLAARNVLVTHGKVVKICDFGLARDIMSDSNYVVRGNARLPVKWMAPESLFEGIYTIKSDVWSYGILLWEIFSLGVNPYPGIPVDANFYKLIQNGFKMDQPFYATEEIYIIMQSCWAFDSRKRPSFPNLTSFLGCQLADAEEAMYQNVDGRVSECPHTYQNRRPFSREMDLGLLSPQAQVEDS

[2] = Tmax in BALB/c mouse at 75 mg/kg, po by LC-MS/MS analysis; assay type: ADME, organism-based; set-up: dose 75 mg/kg, route oral; conditions: in vivo
Summary of the method: (§1)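 Male BALB/c mice (~10−12 weeks, 17−22 g) gavaged with 75 mg/kg as a suspension in 0.5% methylcellulose/0.1% Tween 80. Serial blood by cardiac puncture over 0−24 h into K3EDTA, plasma stored at −70 °C, LC−MS/MS; parameters by noncompartmental analysis.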

[3] = system: HCT-116; assay: Antitumor activity against human HCT116 cells xenografted in BALB/c nude mouse assessed as tumor growth inhibition at 75 mg/kg, po qd administered thrice in a week for 15 days; assay type: functional; conditions: HCT-116, 360 h, read-out: GI
[4] = Cmax in BALB/c mouse at 75 mg/kg, po by LC-MS/MS analysis; assay type: ADME, organism-based; set-up: dose 75 mg/kg, route oral; conditions: in vivo; summary of the method: as §1
[5] = Terminal half life in BALB/c mouse at 5 mg/kg, iv by LC-MS/MS analysis; assay type: ADME, organism-based; set-up: dose 5 mg/kg, route intravenous; conditions: in vivo, read-out: beta t1/2 (converted)
[6] = Volume of distribution at steady state in BALB/c mouse at 5 mg/kg, iv by LC-MS/MS analysis; assay type: ADME, organism-based; set-up: dose 5 mg/kg, route intravenous; conditions: in vivo, read-out: Vdss
[7] = Plasma protein binding in dog at 1000 ng/ml after 4 hrs by equilibrium dialysis method; assay type: ADME, cell-free, Canis lupus familiaris; conditions: read-out: PPB
Summary of the method: (§2)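 Equilibrium dialysis of plasma (mouse, dog, human) spiked to 1000 ng/mL against PBS, 4 h at 37 °C. Buffer side extracted in triplicate with MTBE, dried, reconstituted in methanol/water 60:40, measured by LC−MS/MS.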

[8] = Plasma protein binding in mouse at 1000 ng/ml after 4 hrs by equilibrium dialysis method; assay type: ADME, cell-free; conditions: read-out: PPB (converted); summary of the method: as §2
[9] = target: Cytochrome P450 2C9 (Homo sapiens, UniProt P11712); assay: Inhibition of CYP2C9 in human liver microsomes using Tolbutamide as substrate after 60 mins by LC-MS/MS analysis; assay type: ADME, Microsome
Summary of the method: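 Human liver microsomes (0.5 mg/mL for CYP2C19, 1 mg/mL for CYP2C9), NADPH 1 mM, test at 0.05−25 μM (DMSO 0.35% final), 37 °C; probes mephenytoin 25 μM (CYP2C19) and tolbutamide 120 μM (CYP2C9), 60 min each. IC50 from decrease in metabolite formation vs vehicle.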

[10] = target: T2, Cytochrome P450 1A2 (Homo sapiens, UniProt P05177); assay: Inhibition of CYP1A2 in human liver microsomes using ethoxyresorufin as substrate after 5 mins by LC-MS/MS analysis; assay type: ADME, Microsome
T2 sequence (P05177 whole entry): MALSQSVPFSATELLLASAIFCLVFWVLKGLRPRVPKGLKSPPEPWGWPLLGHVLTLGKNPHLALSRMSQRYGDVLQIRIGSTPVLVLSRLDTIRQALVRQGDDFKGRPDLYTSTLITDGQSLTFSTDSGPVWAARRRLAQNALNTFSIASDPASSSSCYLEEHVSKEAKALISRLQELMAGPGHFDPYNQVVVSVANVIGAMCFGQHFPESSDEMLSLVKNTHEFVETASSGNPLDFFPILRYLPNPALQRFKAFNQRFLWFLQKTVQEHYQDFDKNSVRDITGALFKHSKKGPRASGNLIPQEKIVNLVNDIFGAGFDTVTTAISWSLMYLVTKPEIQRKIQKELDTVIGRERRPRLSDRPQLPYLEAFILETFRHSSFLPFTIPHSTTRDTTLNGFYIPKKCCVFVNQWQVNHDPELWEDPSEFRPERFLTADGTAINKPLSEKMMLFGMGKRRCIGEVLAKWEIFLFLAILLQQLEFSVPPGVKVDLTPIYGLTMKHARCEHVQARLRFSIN
Summary of the method: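 Human liver microsomes with 1 mM NADPH at 37 °C. Test concentrations 0.05, 0.25, 0.5, 2.5, 5 and 25 μM; final DMSO 0.35%. CYP1A: 0.25 mg/mL microsomes, ethoxyresorufin 0.5 μM, 5 min. CYP2D6: 0.5 mg/mL microsomes, dextromethorphan 5 μM, 30 min. IC50 from the fall in metabolite formation versus vehicle control. Selective inhibitors served as positive controls.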

[11] = target: Cytochrome P450 3A4 (Homo sapiens, UniProt P08684); assay: Inhibition of CYP3A4 in human liver microsomes using midazolam as substrate after 5 mins by LC-MS/MS analysis; assay type: ADME, Microsome
[12] = system: DU-145; assay: Antiproliferative activity against human DU145 cells after 48 hrs; assay type: functional, cell-based; conditions: DU-145, 48 h
[13] = system: COLO 205; assay: Antiproliferative activity against human COLO205 cells after 48 hrs; assay type: functional, cell-based; conditions: COLO 205, 48 h
[14] = Half life in mouse liver microsomes at 5 uM by LC-MS/MS analysis; assay type: ADME, Microsome
Summary of the method: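 5 μM with mouse, rat, dog or human liver microsomes (~0.87 mg/mL), 50 mM potassium phosphate pH 7.4, NADPH regeneration system, 37 °C.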

Chain of Cytochrome P450 2C9 (P11712 whole entry): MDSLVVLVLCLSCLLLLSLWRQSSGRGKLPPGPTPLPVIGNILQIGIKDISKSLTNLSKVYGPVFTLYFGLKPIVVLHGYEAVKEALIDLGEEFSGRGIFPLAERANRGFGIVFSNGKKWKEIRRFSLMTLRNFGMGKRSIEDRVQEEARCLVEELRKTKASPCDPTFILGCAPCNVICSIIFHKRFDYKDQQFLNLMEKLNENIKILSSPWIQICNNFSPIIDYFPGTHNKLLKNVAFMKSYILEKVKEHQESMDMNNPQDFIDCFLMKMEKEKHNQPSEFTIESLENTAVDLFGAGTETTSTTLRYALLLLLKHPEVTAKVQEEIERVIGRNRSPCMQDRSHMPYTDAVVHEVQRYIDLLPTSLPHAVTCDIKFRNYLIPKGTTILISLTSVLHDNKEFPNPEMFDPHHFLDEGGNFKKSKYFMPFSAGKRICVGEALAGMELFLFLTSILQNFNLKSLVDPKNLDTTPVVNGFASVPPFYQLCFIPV
Chain of Cytochrome P450 3A4 (P08684 whole entry): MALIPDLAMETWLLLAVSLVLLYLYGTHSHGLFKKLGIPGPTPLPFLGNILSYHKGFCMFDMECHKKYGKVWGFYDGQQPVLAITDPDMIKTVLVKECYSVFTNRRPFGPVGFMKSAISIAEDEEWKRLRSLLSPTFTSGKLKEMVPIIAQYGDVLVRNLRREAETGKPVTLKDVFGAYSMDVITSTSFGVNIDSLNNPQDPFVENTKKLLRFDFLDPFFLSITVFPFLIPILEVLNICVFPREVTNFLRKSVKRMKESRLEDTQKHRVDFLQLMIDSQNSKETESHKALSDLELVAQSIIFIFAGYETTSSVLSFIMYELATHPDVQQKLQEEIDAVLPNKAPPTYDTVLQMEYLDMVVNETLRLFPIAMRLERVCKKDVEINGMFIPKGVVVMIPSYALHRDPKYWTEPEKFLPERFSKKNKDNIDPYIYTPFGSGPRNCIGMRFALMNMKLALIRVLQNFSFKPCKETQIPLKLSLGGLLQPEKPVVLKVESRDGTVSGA

CN1C/C=C/CCOc2cccc(c2)-c2ccnc(n2)Nc2cccc(c2)C1 [ZOTIRACICLIB]
IC50 [1]: 56 nM | Tmax [2]: 30 min | inhibition in vivo at 75 mg/kg [3]: 82% | Cmax [4]: 1030 ng/mL | half-life [5]: 276 min | Vd [6]: 23 L/kg | fraction unbound at 4 h, 1000 ng/ml [7]: 0.001 | fraction unbound at 4 h, 1000 ng/ml [8]: 0.006 | IC50 [9]: > 25000 nM | IC50 [10]: > 25000 nM | IC50 [11]: > 25000 nM | IC50 [12]: 140 nM | IC50 [13]: 72 nM | half-life at 5 µM [14]: 12 min
